According to article PMC8103725 (FASEB BioAdvances, 2021):

Assays:
[1] = test system: hCMEC/D3 cells; experiment: Western blot of pAkt‐S473 and total Akt in hCMEC/D3 cells; assay type: cell-based, human; conditions: for effect on Akt phosphorylation induced by HKi2: with HKi2 50 μM, MK‐2206 20 μM, LY294002 10 μM
In short: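 hCMEC/D3 cells were treated with 50 μM test compound or DMSO and washed twice in ice‑cold HBSS. They were lysed in RIPA (50 mM Tris pH 7.5, 150 mM NaCl, 1% NP‑40, 0.5% deoxycholate, 0.1% SDS, 2 mM EDTA, 50 mM NaF) with protease/phosphatase inhibitors and 1 mM Na3VO4. Lysates were spun at 20,000xg for 15 min at 4°C, resolved on 4–12% gels, and immunoblotted for phospho‑Akt Ser473 (1:250) and total Akt. Data are mean ± SEM.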

[2] = target: HEG1–KRIT1 interaction (EGFP‐KRIT1 FERM domain binding to HEG1 cytoplasmic tail on beads) (Homo sapiens, UniProt O00522); experiment: Flow cytometry bead assay for the HEG1–KRIT1 FERM domain interaction; conditions: for inhibition of the HEG1–KRIT1 interaction: result in words
[3] = Aqueous solubility in assay buffer; assay type: physicochemical; conditions: assay buffer conditions
[4] = test system: hCMEC/D3 cells; experiment: Propidium iodide staining, cell viability; assay type: cell-based, human; conditions: 50 μM, 24 h, vs vehicle
In short: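 hCMEC/D3 cells were treated with test compound or the same DMSO concentration, then resuspended in PBS with 1% BSA and stained with propidium iodide. Samples were analysed by flow cytometry, counting PI‑positive cells as dead. Results are percentage viable cells ± SEM, n=3, one‑way ANOVA.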

[5] = test system: klf2a expression in arterial and venous endothelium; experiment: Zebrafish klf2a reporter Tg; assay type: in vivo; conditions: 4 μM, 4 h from 26 hpf
In short: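 Tg(klf2a:H2B‑EGFP);Tg(kdrl:mCherry) embryos were exposed to test compound dissolved in fish egg water. At 30 hpf they were paralysed with tricaine and imaged by confocal microscopy. Nuclear EGFP intensity in vasculature was measured on nuclei outlined through Z, seven nuclei per embryo. Each experiment used two treated and two control embryos; two independent experiments were analysed.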

[6] = test system: PARD3 binding to HEG1 cytoplasmic tail; experiment: PARD3 pulldown assay with HEG1 matrix; set-up: species or system human; conditions: HUVEC lysates, 35 μM compound
In short: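 Clarified lysate (600 μg) was rotated overnight at 4°C with 20 μL neutravidin agarose carrying HEG1 wild‑type (1274–1381) or ΔYF (1274–1379) tail. Incubations contained DMSO, 35 μM test compound or 35 μM 2‑hydroxy‑1‑naphthoic acid. After three washes, bound PARD3 was detected by SDS–PAGE immunoblot with rabbit polyclonal anti‑PARD3.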

[7] = test system: HUVEC; experiment: Genome‐wide RNA sequencing of HUVEC; assay type: cell-based, human; conditions: same conditions as HKi2, vs vehicle; data not shown
In short: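 HUVEC (passages 4–7) were grown on fibronectin in complete EGM‑2 at 37°C, 5% CO2, then given 75 μM test compound or DMSO for 24 h. Only RNA with RIN >8 was used; 400 ng went into TruSeq stranded mRNA libraries. Libraries were sequenced on HiSeq2500 (SR100, 30 million reads), mapped to GRCh release 96 with Hisat2, and analysed for differential expression with EdgeR.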

[8] = test system: hCMEC/D3 cells; experiment: qPCR of KLF4 and KLF2 mRNA in hCMEC/D3 cells; assay type: cell-based, human; conditions: 50 μM, 4 h
In short: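 Test compound came from a 10 mM DMSO stock, rotated 30 min at RT before use. hCMEC/D3 cells (passages 30–37, collagen‑coated, EGM‑2 MV, 37°C/5% CO2) were treated at the indicated doses (12 h dose–response) or over a time course, versus DMSO. RNA was extracted with TRIzol, and 1 µg was reverse‑transcribed with SuperScript III. qPCR used actin normalization and 2−ΔΔCT. Results are relative to vehicle ± SEM: n=3 t test, or n=4 one‑way ANOVA.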

Sequence of HEG1–KRIT1 interaction (EGFP‐KRIT1 FERM domain binding to HEG1 cytoplasmic tail on beads) (O00522 417-736): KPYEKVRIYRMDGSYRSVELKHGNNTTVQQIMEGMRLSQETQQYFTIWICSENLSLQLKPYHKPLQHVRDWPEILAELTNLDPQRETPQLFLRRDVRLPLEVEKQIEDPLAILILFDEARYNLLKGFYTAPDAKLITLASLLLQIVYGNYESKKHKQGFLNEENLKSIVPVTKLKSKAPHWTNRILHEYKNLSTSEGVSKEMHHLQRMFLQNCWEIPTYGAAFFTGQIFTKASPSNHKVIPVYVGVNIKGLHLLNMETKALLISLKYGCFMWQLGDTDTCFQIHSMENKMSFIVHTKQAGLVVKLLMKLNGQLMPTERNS

For `O=c1cc(N2CCOCC2)oc2c(-c3ccccc3)cccc12` [LY294002], which “effect on Akt phosphorylation induced by HKi2” value [1] is on record?
Its value is “prevented an increase in Akt signaling”.

What does the source list for `CC(NC(=O)c1ccccc1/N=C/c1c(O)ccc2ccccc12)c1ccccc1` (centres unmarked) [HKi1, Sirtinol]?
IC50 ([2]; IC50, competition, 70 nM EGFP‐KRIT1 FERM domain, 150 nM HEG1 on the beads): ~10 µM; aqueous solubility [3]: poor solubility

With `O=Cc1nccc2ccccc12` [Compound 8] as the compound, how does the “inhibition of the HEG1–KRIT1 interaction” value [2] read?
The value was “no inhibition”.

Which “inhibition of the HEG1–KRIT1 interaction” value [2] does the source give for `O=Cc1cc(-c2ccccc2)ccc1O` [Compound 6] here?
The value was “moderate inhibition activity”.

With `O=C(O)c1c(O)ccc2ccccc12` [Compound 9, 2‐hydroxy‐1‐naphthoic acid] as the compound, how does the cell viability [4] read?
The cell viability was “no statistical difference”.

What about the “Akt phosphorylation (pAkt‐S473)” value ([1]; 50 μM, 4 h) of the same compound?
The value was “did not elevate Akt activity”.

What about the “inhibition of the HEG1–KRIT1 interaction” value [2] of the same compound?
Its value is “does not block KRIT1 binding to HEG1”.

And the “nuclear EGFP (klf2a reporter) in arterial and venous endothelium” value [5]?
Its value is “no effects”.

What about the “PARD3 binding to HEG1” value [6] of the same compound?
Its value is “no effects”.

And the “effects on HUVECs gene expression by RNA‐Seq” value [7]?
Its value is “no significant effects”.

What about the “KLF2 mRNA levels” value [8] of the same compound?
The value was “did not elevate”.

And the “KLF4 mRNA levels” value [8]?
The value was “did not elevate”.

For `NC1(c2ccc(-c3nc4ccn5c(=O)[nH]nc5c4cc3-c3ccccc3)cc2)CCC1` [MK‐2206], which “effect on Akt phosphorylation induced by HKi2” value [1] is on record?
The value was “prevent the increase in Akt phosphorylation”.
